Data taken from ChEMBL document CHEMBL1255182, “Methylantcinate A induces tumor specific growth inhibition in oral cancer cells via Bax-mediated mitochondrial apoptotic pathway” (Bioorg Med Chem Lett, 2010).

Tests used:
[1] = Induction of apoptosis in human OC2 cells assessed as caspase 3 activity at 25 uM after 3 hrs by flow cytometry (reference value: 48.99%); assay type: functional
[2] = Induction of apoptosis in human OECM1 cells assessed as early apoptotic cells at 25 uM after 3 hrs by Annexin V-FITC and propidium iodide staining (reference value: 0.69%); assay type: functional
[3] = Induction of apoptosis in human OC2 cells assessed as cytoplasmic histone-associated DNA fragmentation at 50 uM after 4 hrs by TUNEL assay (reference value: 28.6%); assay type: functional
Method in brief: (§1)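 After 4 h exposure to 25 or 50 µM or DMSO vehicle, OC-2 and OEC-M1 oral cancer cells were scored for DNA fragmentation by TUNEL labeling with flow cytometry, as % of cells. Mean ± SD of three determinations.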

[4] = (§2) Cytotoxicity against human OECM1 cells after 24 hrs by MTT assay; assay type: functional, cell-based; settings: OECM1, 24 h
Method in brief: (§3)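 Human oral squamous carcinoma lines, from primary tumours of adult male Taiwanese betel quid chewers, exposed to a range of concentrations for 24 h. DMSO control. Viable cells read by MTT reduction to formazan (absorbance). IC50 is the concentration giving a 50% fall in absorbance relative to control.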

OECM1 [5] = assay: as §2; assay type: functional, cell-based; method in brief: as §3
[6] = Cytotoxicity against human gingival fibroblast at up to 50 uM after 24 hrs by MTT assay
Method in brief: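 Normal human gingival fibroblasts exposed to a range of concentrations for 24 h, with 50 the highest tested. DMSO vehicle control. Viability read by MTT formazan absorbance and compared with control for statistical significance.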

[7] = Induction of apoptosis in human OECM1 cells assessed as caspase 3 activity at 25 uM after 3 hrs by flow cytometry (reference value: 52.34%); assay type: functional
OECM1 [8] = assay: Induction of apoptosis in human OECM1 cells assessed as caspase 3 activity at 50 uM by flow cytometry; assay type: functional, cell-based; settings: TDE = time-dependent effect
Method in brief: (§4)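 OC-2 or OEC-M1 OSCC cells exposed to 50 µM for 3 h, 6 h and 9 h to follow caspase-3 activity over time. Activity read by flow cytometry with a specific peptide substrate.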

OECM1 [9] = assay: Induction of apoptosis in human OECM1 cells assessed as PARP cleavage after 6 hrs by Western blotting; assay type: functional, cell-based
Method in brief: (§5)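 OEC-M1 cells exposed to 10, 25 or 50 µM or DMSO for 6 h. Equal amounts of total lysate immunoblotted for Bcl-2, Bcl-xL, Bax and PARP (116-kDa full-length, 85-kDa cleaved), with β-actin as loading control. Bands quantified as fold of vehicle control after β-actin normalization.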

[10] = Induction of apoptosis in human OECM1 cells assessed as caspase 3 activity at 50 uM after 3 hrs by flow cytometry (reference value: 52.34%); assay type: functional
[11] = Induction of apoptosis in human OC2 cells assessed as early apoptotic cells at 50 uM after 3 hrs by Annexin V-FITC and propidium iodide staining (reference value: 0.67%); assay type: functional
OECM1 [12] = assay: Induction of apoptosis in human OECM1 cells assessed as increase of Bax protein expression after 6 hrs by Western blotting; assay type: functional, cell-based; method in brief: as §5
[13] = Induction of apoptosis in human OECM1 cells assessed as cytoplasmic histone-associated DNA fragmentation at 50 uM after 4 hrs by TUNEL assay (reference value: 8.15%); assay type: functional; method in brief: as §1
OECM1 [14] = assay: Induction of apoptosis in human OECM1 cells assessed as decrease of Bcl-2 protein expression after 6 hrs by Western blotting; assay type: functional, cell-based; method in brief: as §5
[15] = Induction of apoptosis in human OECM1 cells assessed as late apoptotic cells at 50 uM after 3 hrs by Annexin V-FITC and propidium iodide staining (reference value: 5.18%); assay type: functional
[16] = Induction of apoptosis in human OECM1 cells assessed as early apoptotic cells at 50 uM after 3 hrs by Annexin V-FITC and propidium iodide staining (reference value: 0.69%); assay type: functional
[17] = Induction of apoptosis in human OC2 cells assessed as caspase 3 activity at 50 uM after 3 hrs by flow cytometry (reference value: 48.99%); assay type: functional
[18] = Induction of apoptosis in human OC2 cells assessed as cytoplasmic histone-associated DNA fragmentation at 25 uM after 4 hrs by TUNEL assay (reference value: 28.6%); assay type: functional; method in brief: as §1
[19] = (§6) Cytotoxicity against human OC2 cells after 24 hrs by MTT assay; assay type: functional, cell-based; settings: OC2, 24 h; method in brief: as §3
OC2 [20] = assay: as §6; assay type: functional, cell-based; method in brief: as §3
OECM1 [21] = assay: Induction of apoptosis in human OECM1 cells assessed as decrease of Bcl-xL protein expression after 6 hrs by Western blotting; assay type: functional, cell-based; method in brief: as §5
[22] = Induction of apoptosis in human OECM1 cells assessed as cytoplasmic histone-associated DNA fragmentation at 25 uM after 4 hrs by TUNEL assay (reference value: 8.15%); assay type: functional; method in brief: as §1
[23] = Induction of apoptosis in human OC2 cells assessed as late apoptotic cells at 25 uM after 3 hrs by Annexin V-FITC and propidium iodide staining (reference value: 1.92%); assay type: functional
OC2 [24] = assay: Induction of apoptosis in human OC2 cells assessed as caspase 3 activity at 50 uM by flow cytometry; assay type: functional, cell-based; settings: TDE = time-dependent effect; method in brief: as §4
[25] = Induction of apoptosis in human OC2 cells assessed as late apoptotic cells at 50 uM after 3 hrs by Annexin V-FITC and propidium iodide staining (reference value: 1.92%); assay type: functional
[26] = Induction of apoptosis in human OC2 cells assessed as early apoptotic cells at 25 uM after 3 hrs by Annexin V-FITC and propidium iodide staining (reference value: 0.67%); assay type: functional
[27] = Induction of apoptosis in human OECM1 cells assessed as late apoptotic cells at 25 uM after 3 hrs by Annexin V-FITC and propidium iodide staining (reference value: 5.18%); assay type: functional

C=C(CC[C@@H](C)[C@H]1CC[C@H]2C3=C(C(=O)C[C@]12C)[C@@]1(C)CCC(=O)[C@@H](C)[C@@H]1CC3)C(C)C(=O)OC (some centres not stated) [METHYLANTCINATE A]
Activity [1]: 59.19%
Activity [2]: 59.73%
Activity [3]: 52.55%
IC50 [4]: 24.5 µM
Activity (OECM1 [5]): Dose-dependent effect
Activity [6]: Non-toxic
Activity [7]: 66.86%
Activity (OECM1 [8]): tde
Activity (OECM1 [9]): Dose-dependent effect
Activity [10]: 87.07%
Activity [11]: 9.09%
Activity (OECM1 [12]): Dose-dependent effect
Activity [13]: 57.8%
Activity (OECM1 [14]): Dose-dependent effect
Activity [15]: 27.71%
Activity [16]: 62.33%
Activity [17]: 69.06%
Activity [18]: 41.07%
IC50 [19]: 37.4 µM
Activity (OC2 [20]): Dose-dependent effect
Activity (OECM1 [21]): Dose-dependent effect
Activity [22]: 56.5%
Activity [23]: 13.2%
Activity (OC2 [24]): tde
Activity [25]: 14.3%
Activity [26]: 15.35%
Activity [27]: 23.63%
